Reference: ChEMBL document CHEMBL1177752, “Trigoxyphins A-G: diterpenes from Trigonostemon xyphophylloides” (J Nat Prod, 2010)

How the values were obtained:
Format in all cases: functional, cell-based
Bel-7402 = assay: Cytotoxicity against human Bel7402 cells after 72 hrs by SRB assay; conditions: Bel-7402, 72 h
A549 = assay: Cytotoxicity against human A549 cells after 72 hrs by SRB assay; conditions: A549, 72 h
HL-60 = assay: Cytotoxicity against human HL60 cells after 72 hrs by MTT assay; conditions: HL-60, 72 h
Procedure, shortened: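 Cells plated in culture medium in 96-well plates, then treated in triplicate with graded compound concentrations for 72 h at 37 °C. MTT (5 mg/mL solution) added for 4 h, followed by 10% SDS/5% isobutanol/12 mM HCl solubilizer.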

| SMILES | IC50 (Bel-7402) [µM] | IC50 (A549) [µM] | IC50 (HL-60) [µM] |
| --- | --- | --- | --- |
| C=C(C)[C@@]12OC3(c4ccccc4)O[C@@H]1[C@@H]1[C@@H]4O[C@]4(C)[C@@H](O)[C@]4(O)C(=O)C(C)=C[C@H]4[C@@]1(O3)[C@H](C)[C@@H]2OC(=O)c1ccccc1 [TRIGOXYPHIN A] | > 10 | 7.5 | 0.27 |
| C=C(C)[C@@]12OC3(c4ccccc4)O[C@@H]1[C@@H]1[C@H](OC(C)=O)[C@@](C)(OC(=O)c4ccccc4)[C@@H](OC(C)=O)[C@@]4(O)[C@@H](C[C@H](C)[C@@H]4OC(C)=O)[C@@]1(O3)[C@H](C)[C@@H]2O [TRIGOXYPHIN F] | > 10 | – | – |
| Cc1cc2c(cc1O)C1=CC(=O)[C@@H](O)C(C)(C)C1CC2=O (some centres undefined) [TRIGOXYPHIN G] | > 10 | – | – |
| C=C(C)[C@@]12OC3(c4ccccc4)O[C@@H]1[C@@H]1[C@@H]4O[C@]4(C)[C@@H](OC(C)=O)[C@]4(O)C(=O)[C@@H](C)C[C@H]4[C@@]1(O3)[C@H](C)[C@@H]2OC(=O)c1ccccc1 [TRIGOXYPHIN C] | > 10 | – | – |
| COc1cccc2c1C(=O)c1c(O)c3c(c(O)c1C2=O)C[C@@](O)(C(=O)CO)C[C@@H]3O[C@H]1C[C@H](N)[C@H](O)[C@H](C)O1 [DOXORUBICIN] | 0.12 | 0.17 | 0.04 |
| C=C(C)[C@@]1(OC(C)=O)[C@@H]2OC3(c4ccccc4)O[C@H]1[C@@H](C)[C@@]1(O3)[C@H]2[C@H](OC(C)=O)[C@](C)(OC(=O)c2ccccc2)[C@@H](OC(C)=O)[C@@]2(O)[C@H]1C[C@H](C)[C@@H]2OC(C)=O [TRIGOXYPHIN E] | > 10 | – | – |
| C=C(C)[C@@]12OC3(c4ccccc4)O[C@@H]1[C@@H]1[C@@H]4O[C@]4(C)[C@@H](O)[C@]4(O)C(=O)[C@@H](C)C[C@H]4[C@@]1(O3)[C@H](C)[C@@H]2OC(=O)c1ccccc1 [TRIGOXYPHIN B] | > 10 | 4.9 | 0.49 |
| C=C(C)[C@@]1(O)[C@@H]2OC3(c4ccccc4)O[C@H]1[C@@H](C)[C@@]1(O3)[C@H]2[C@H](OC(C)=O)[C@](C)(OC(=O)c2ccccc2)[C@@H](OC(C)=O)[C@@]2(O)[C@H]1C[C@H](C)[C@@H]2OC(C)=O [TRIGOXYPHIN D] | > 10 | – | – |
